# Source: PubChem BioAssay (several laboratories)
# Most compounds without a hit are left out; they make up all but 4.3% or so of the library.
# FLuc stim CS = affects firefly luciferase, flagging false hits in luciferase stimulation screens; ATPlite luciferase biochemical, luminescence, 10 min; 0 = ATP-free wells, 1 = DMSO control; activation factor at 10 µM; 200,000 tested, under 10 active; P08659;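 active = luciferase activation factor, scaled between plate controls, of at least 2 with compound at 10 µM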
# Target sequence (P08659 whole entry, looked up): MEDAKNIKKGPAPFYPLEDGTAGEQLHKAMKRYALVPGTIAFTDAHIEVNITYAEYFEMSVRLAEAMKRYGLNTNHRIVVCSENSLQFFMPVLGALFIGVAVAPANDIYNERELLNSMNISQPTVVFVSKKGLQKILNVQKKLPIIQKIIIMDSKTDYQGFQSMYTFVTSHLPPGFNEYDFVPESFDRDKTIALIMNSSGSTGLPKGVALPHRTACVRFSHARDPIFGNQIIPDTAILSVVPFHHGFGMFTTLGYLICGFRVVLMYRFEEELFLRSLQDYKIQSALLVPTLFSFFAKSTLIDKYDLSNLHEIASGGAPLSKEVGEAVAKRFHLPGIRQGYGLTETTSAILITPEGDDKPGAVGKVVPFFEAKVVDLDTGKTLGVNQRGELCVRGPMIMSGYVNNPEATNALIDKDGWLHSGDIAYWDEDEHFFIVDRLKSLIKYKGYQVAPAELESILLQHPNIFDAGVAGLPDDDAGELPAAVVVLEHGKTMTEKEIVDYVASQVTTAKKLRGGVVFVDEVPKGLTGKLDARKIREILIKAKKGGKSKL
#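 Assay system: Luciferase/luciferin detection reagent, cell-free biochemical luciferase assay / Also added: ATP substrate / Schedule: 10 min at ambient temperature / Measured by: luminescence measurement of luciferase light output / Benchmarks: low control with PBS replacing ATP, high control enzyme plus ATP without compound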
# FLuc inhib CS = Photinus pyralis luciferase inhibition counter-screen; P08659; ATPLite firefly luciferase biochemical luminescence, 10 min; inhibition, % at 10 µM; 200,000 tested, 1.5% active; AID 1006;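 active = inhibition above about 50% when tested at 10 µM, limit read from the data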
# NF-kB neuron act = compounds increasing NF-kB expression in human neuronal cells; 190,000 tested, 1.6% active; NF-kB reporter expression; active compounds read high; fold change at 12.5 µM; in the data active = fold change above about 3.3
# STAT1 activator = STAT1 signaling activation; activation (% of control), % at 5.5 µM; AID 932; NIH 3T3 STAT1-luciferase reporter, IFN-gamma, luminescence; 100% = IFN-gamma alone, no compound; 200,000 tested, 2.6% active;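 active = activation above the screen-wide mean activation plus 3 SD, cut at about 130% in these data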
# APP 5'UTR act = activates APP 5'UTR luciferase reporter; SH-SY5Y APP 5'UTR luciferase reporter, luminescence; zero percent = DMSO vehicle wells; 190,000 tested, 1% active; activation, % at 2 µM;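 active = activation above a set limit, based on mean plus 3 SD of controls, cut at about 140% in these data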
# Hits are given with their value; . = inactive; / = not tested or not shown.
SMILES,FLuc stim CS,FLuc inhib CS,NF-kB neuron act,STAT1 activator,APP 5'UTR act
COC(=O)c1sccc1NC(=S)N1CCN(c2ccccc2F)CC1,.,.,.,.,.
COCCNc1oc(-c2ccc(C)cc2)nc1C#N,.,.,.,.,.
CCn1cc(Cl)c(C(=O)Nc2cccc(C(F)(F)F)c2)n1,.,.,.,.,.
CC1Nc2nc(NC(=O)C(C)(C)C)[nH]c(=O)c2N(C)C1C (stereo unspecified),.,.,.,.,.
O=C(CSc1nnnn1-c1ccccc1)Nc1nsc(-c2ccccc2)n1,.,.,7.9,.,.
Cc1cc(=O)n(C2CCS(=O)(=O)C2)[nH]1 (stereo unspecified),.,.,.,.,.
O=C(COc1ccccc1)Nc1ccc(Cl)cn1,.,.,.,.,.
COc1ccc(Nc2oc(-c3ccccc3)nc2C#N)cc1,.,.,.,132,.
CC[N+]1(C)CC2CCC(C)(C1)C2(C)C (stereo unspecified),.,.,.,.,.
CC(C)NC(=O)c1cc(-c2ccc(Br)cc2)on1,.,.,4.9,150,.
O=C(NCc1ccco1)C(=O)c1cn(CC(=O)N2CCCCC2)c2ccccc12,.,.,.,.,.
O=C(c1ccco1)N1CCN(Cc2nc(-c3cccs3)no2)CC1,.,.,.,.,.
COc1cc(OC)c2c(=O)cc(-c3ccccc3)oc2c1,.,58,.,.,.
Cc1ccc(-c2noc(-c3cc4ccccc4oc3=O)n2)cc1,.,.,.,.,.
COc1ccc(-c2coc3cc(OC)cc(OC)c3c2=O)cc1,.,.,.,.,.
Cc1ccc(-c2nc3ccccc3s2)cc1NC(=S)NC(=O)c1ccccc1,.,.,6.8,.,178
CCN=C1S/C(=C\c2ccc(-c3cccc(C(=O)O)c3)o2)C(=O)N1CC,.,.,.,.,185.1
COc1cccc(-c2csc(NC(C)=O)n2)c1,.,.,.,137,.
O=C(CNC(=O)c1ccccc1F)OCc1nc2ccccc2s1,.,.,.,.,.
Clc1cccc(CSc2nc3ccncc3[nH]2)c1,.,75.4,.,.,.
COc1ccc2c(c1)Cc1sc(NC(=O)c3cccnc3)nc1-2,.,.,.,.,.
CC(C)N1CCN(Cc2ccsc2)CC1CCO (stereo unspecified),.,.,.,.,.
O=C(OCC(=O)c1c[nH]c2ccccc12)C1=COCCO1,.,.,.,129,.
CN1CCN(C(=O)C2CC(c3ccc(F)cc3)=NO2)CC1 (stereo unspecified),.,.,.,.,.
CCn1cc(Cl)c(C(=O)Nc2ccc3c(c2)OCCO3)n1,.,74,4.1,.,137
SMILES,FLuc stim CS,FLuc inhib CS,NF-kB neuron act,STAT1 activator,APP 5'UTR act
CCc1nnc(NC(=O)CSc2nc3c(cc2C#N)CCC3)s1,.,.,.,.,.
O=c1oc(Nc2ccccc2Cl)nc2ccccc12,.,.,.,.,.
CC(=O)c1sc(NC(=O)c2ccc(F)cc2)nc1-c1ccccc1,.,.,.,.,.
COc1cc(OC)cc(C(=O)Nc2nc3ccccc3[nH]2)c1,.,.,.,131,.
Cc1ccc(SCC(=O)Nc2nccs2)cc1,.,.,.,.,.
CCCN1C(=O)C2(SC(NC(C)=O)=NN2C(C)=O)c2cc(C)ccc21 (stereo unspecified),.,.,.,.,.
O=C(/C=C/NCC(=O)c1ccccc1)c1ccc(Br)cc1,.,.,.,.,.
O=C(N/N=C/c1ccc2c(c1)OCO2)c1sc2cc(Cl)ccc2c1Cl,.,.,.,.,.
Clc1cc(Cl)c(OCc2nc(-c3ccccn3)no2)cc1Cl,.,.,5.2,132,.
COc1ccc2nc(NC(=S)NC(=O)c3ccco3)sc2c1,.,76,.,146,161
Cc1noc(C)c1COc1cccc(C(=O)OC(C)C(=O)Nc2c(C)n(C)n(-c3ccccc3)c2=O)c1 (stereo unspecified),.,.,.,.,.
CCc1c(C)sc(NC(=O)Cn2nc(C)c([N+](=O)[O-])c2C)c1C(N)=O,.,.,.,.,.
O=C(ONc1ccc(N=NC(=O)c2ccccc2O)cc1)c1ccccc1,.,.,.,.,.
COc1ccc2[nH]c3c(=O)n4c(nc3c2c1)SCCC4,.,.,.,.,.
O=C(Nc1ccccn1)c1onc2c1CCCC2,.,87,.,.,150
COc1ccc2c(c1)Cc1sc(NC(C)=O)nc1-2,.,.,.,146,.
O=C(/C=C/NNC(=O)c1ccc(Cl)cc1)c1ccccc1,.,.,.,133,.
Cc1cc(C(=O)Nc2ccccn2)cs1,.,57,.,.,.
CCCc1ccc(OCc2nc(-c3ccc(NC(=O)c4ccco4)cc3)no2)cc1,.,.,.,133,.
Nc1cc(S(=O)(=O)N2CCCCC2)ccc1Oc1ccccc1,.,.,.,.,.
Fc1cccc(/C=N/Nc2ccc3ccccc3n2)c1,.,71,.,.,225
COc1cccc(C2=NOC(C(=O)N3CCOCC3)C2)c1 (stereo unspecified),.,.,.,133,.
CCc1ccc(Oc2cc(C)nc(N)n2)cc1,.,.,3.3,132,.
Cc1cc(C)n(-c2nc(NC(C)(C)C)nc(NC(C)(C)C)n2)n1,.,.,.,.,.
COc1cccc2cc(-c3cn4cccc(C)c4n3)c(=O)oc12,/,/,/,136,.
SMILES,FLuc stim CS,FLuc inhib CS,NF-kB neuron act,STAT1 activator,APP 5'UTR act
COc1ccc(OCC(=O)Nc2ccccc2O)cc1,.,.,5.5,.,.
Nc1c(-c2ccccc2)cnn1-c1cccc(C(F)(F)F)c1,.,.,.,143,.
Clc1ccc(-n2ncc3c(NCc4ccco4)ncnc32)cc1,.,.,.,150,.
Cc1ccc(/C=N/NC(=O)c2ccc(Br)o2)s1,.,.,.,.,.
Cc1ccccc1NC(=O)c1ccc(NC(=O)c2ccco2)cc1,.,.,.,.,.
Cc1ccc(C(=O)N/N=C\c2c(C)nn(-c3ccccc3)c2Cl)cn1,.,51.4,.,.,.
CC1C/C(=C/c2ccco2)C(=O)/C(=C/c2ccco2)C1 (stereo unspecified),.,.,.,.,.
C/C(=N\NC(=O)c1cc(C)[nH]n1)c1cccs1,.,56,.,.,.
COc1ccc(NC(=O)c2cc([N+](=O)[O-])ccc2O)cc1,.,96,/,.,.
COc1ccc(-c2csc(N(CCCN(C)C)C(=O)c3cccs3)n2)cc1,.,.,.,.,.
Cc1nc(Nc2ccncc2)c2oc3ccccc3c2n1,.,.,.,.,.
O=C(Nc1cccc(OC(=O)c2ccco2)c1)c1ccco1,.,.,.,.,.
COc1ccc(-c2ccnc3c(C(=O)O)cnn23)cc1,.,.,.,.,.
Cc1ccc(-c2cnn(-c3cccc([N+](=O)[O-])c3)c2N)cc1,.,.,.,142,.
